The target in assay [1] is Neuronal acetylcholine receptor subunit alpha-7 (Rattus norvegicus, UniProt Q05941). Kind of assay: Inhibition of [125I]alpha-bungarotoxin binding to nicotinic acetylcholine receptor alpha-7 subunit in rat GH4C1 cells. It is filed as cell-based, GH4-C1.
Another assay has as its target Acetylcholine receptor (Torpedo californica, UniProt P02710+P02712+P02714+P02718). Put plainly: Inhibition of [125I]alpha-bungarotoxin binding to nicotinic acetylcholine receptor alpha1 beta gamma delta of electroplax. The format is protein-complex assay. The method, boiled down: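 Competition binding with [125I]-α-bungarotoxin on electroplax membranes; N = 3 determinations.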

The target of assay [2] is T1, Neuronal acetylcholine receptor; alpha4/beta2 (Homo sapiens) (UniProt P17787+P43681). Put plainly: Percent antagonist activity against 10 uM nicotine at human nicotinic acetylcholine receptor alpha4-beta2 at 10 uM. It is filed as functional.
For assay [3], the target named is T1, Neuronal acetylcholine receptor; alpha4/beta2 (Homo sapiens). Kind of assay: Percent agonist activity relative to 10 uM (-)-nicotine at human nicotinic acetylcholine receptor alpha4-beta2 at 10 uM. The format is functional. In outline: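 Electrophysiology in Xenopus oocytes expressing human α4β2 nAChR. Compound applied alone at 10 µM. Current compared with the response to 10 µM (-)-nicotine (chosen over EC50 level to limit desensitization) and expressed as percent; N = 3, SEM ≤10%.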

Assay [4] deals with Neuronal acetylcholine receptor; alpha3/beta4 (Homo sapiens, UniProt P30926+P32297). Kind of assay: Inhibition of [3H]epibatidine binding to nicotinic acetylcholine receptor alpha3-beta4 of human IMR32 cells. It is filed as cell-based, IMR-32. In outline: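 Displacement of [3H]-epibatidine from IMR32 cell preparations; N = 3 determinations.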
Chain of Neuronal acetylcholine receptor; alpha3/beta4 (P30926 whole entry): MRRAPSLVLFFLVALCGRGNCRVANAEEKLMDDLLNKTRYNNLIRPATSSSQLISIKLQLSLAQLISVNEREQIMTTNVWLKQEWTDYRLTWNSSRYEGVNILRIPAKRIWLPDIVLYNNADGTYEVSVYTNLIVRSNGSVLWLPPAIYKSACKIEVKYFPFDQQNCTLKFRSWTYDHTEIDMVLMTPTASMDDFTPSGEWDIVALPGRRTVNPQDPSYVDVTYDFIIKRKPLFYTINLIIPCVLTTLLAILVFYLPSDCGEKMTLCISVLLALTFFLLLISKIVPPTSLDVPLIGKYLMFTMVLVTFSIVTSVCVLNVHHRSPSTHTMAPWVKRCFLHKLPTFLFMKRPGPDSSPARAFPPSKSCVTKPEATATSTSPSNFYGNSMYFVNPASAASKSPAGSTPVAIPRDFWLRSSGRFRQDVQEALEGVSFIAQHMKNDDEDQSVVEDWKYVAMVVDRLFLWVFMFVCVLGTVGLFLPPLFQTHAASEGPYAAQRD
Chain of Neuronal acetylcholine receptor; alpha3/beta4 (P32297 whole entry): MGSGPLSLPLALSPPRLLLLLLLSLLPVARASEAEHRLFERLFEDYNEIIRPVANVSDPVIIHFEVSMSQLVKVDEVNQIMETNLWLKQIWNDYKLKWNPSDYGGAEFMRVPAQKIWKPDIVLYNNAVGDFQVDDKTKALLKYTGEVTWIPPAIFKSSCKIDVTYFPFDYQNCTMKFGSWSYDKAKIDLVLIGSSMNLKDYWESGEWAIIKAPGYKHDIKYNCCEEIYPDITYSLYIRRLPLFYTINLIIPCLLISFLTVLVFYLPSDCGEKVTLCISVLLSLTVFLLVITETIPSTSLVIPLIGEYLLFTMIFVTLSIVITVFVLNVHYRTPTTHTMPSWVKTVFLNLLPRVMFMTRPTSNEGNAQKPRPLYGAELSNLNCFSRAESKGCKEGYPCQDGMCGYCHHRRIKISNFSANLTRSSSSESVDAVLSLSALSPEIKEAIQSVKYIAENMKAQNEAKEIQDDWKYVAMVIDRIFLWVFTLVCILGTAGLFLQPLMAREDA
The target in assay [5] is Neuronal acetylcholine receptor; alpha4/beta2 (Rattus norvegicus, UniProt P09483+P12390). Put plainly: Inhibition of [3H]nicotine binding to nicotinic acetylcholine receptor alpha4-beta2 of rat cortex. The method, boiled down:
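Radioligand displacement in rat cortex tissue; N = 3 determinations.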

Chain of Neuronal acetylcholine receptor subunit alpha-7 (Q05941 whole entry): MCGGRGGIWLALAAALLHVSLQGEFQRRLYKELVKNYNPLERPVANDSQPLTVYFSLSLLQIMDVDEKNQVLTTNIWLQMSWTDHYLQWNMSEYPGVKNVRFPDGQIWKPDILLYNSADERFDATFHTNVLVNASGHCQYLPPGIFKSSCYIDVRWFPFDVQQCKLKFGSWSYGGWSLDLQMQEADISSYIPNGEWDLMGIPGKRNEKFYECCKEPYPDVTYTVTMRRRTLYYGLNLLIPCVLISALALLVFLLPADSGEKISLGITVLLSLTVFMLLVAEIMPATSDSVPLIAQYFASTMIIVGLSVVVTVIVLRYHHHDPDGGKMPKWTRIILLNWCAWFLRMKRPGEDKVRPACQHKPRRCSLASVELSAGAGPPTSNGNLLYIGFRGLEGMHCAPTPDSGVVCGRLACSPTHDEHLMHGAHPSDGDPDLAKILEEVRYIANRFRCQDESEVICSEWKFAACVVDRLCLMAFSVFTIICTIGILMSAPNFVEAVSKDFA
Chain of Acetylcholine receptor (P02710 whole entry): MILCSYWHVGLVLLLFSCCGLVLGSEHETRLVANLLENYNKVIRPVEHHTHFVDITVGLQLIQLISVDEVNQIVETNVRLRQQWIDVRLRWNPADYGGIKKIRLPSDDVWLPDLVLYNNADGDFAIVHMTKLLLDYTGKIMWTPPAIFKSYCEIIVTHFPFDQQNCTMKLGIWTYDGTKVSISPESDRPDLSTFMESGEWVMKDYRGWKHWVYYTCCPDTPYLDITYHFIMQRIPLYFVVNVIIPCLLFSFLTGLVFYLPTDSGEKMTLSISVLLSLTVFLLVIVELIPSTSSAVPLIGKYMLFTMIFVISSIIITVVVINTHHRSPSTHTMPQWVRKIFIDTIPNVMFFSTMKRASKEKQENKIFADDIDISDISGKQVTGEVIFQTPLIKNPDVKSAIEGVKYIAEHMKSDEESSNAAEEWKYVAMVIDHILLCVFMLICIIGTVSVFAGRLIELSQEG
Chain of Acetylcholine receptor (P02712 whole entry): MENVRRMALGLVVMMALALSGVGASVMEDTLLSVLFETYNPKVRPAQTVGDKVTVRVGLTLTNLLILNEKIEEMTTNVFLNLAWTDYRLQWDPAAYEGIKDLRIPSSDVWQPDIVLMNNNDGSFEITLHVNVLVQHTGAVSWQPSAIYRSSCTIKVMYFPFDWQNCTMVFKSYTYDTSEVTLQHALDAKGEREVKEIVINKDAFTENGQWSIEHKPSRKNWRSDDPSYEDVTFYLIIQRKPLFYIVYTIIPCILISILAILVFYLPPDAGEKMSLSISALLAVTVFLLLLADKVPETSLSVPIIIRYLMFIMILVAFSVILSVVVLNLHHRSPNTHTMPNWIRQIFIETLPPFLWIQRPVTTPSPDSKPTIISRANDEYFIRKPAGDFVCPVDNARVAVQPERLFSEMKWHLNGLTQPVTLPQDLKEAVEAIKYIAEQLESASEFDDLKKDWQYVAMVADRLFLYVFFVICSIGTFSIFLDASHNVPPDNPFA
Chain of Acetylcholine receptor (P02718 whole entry): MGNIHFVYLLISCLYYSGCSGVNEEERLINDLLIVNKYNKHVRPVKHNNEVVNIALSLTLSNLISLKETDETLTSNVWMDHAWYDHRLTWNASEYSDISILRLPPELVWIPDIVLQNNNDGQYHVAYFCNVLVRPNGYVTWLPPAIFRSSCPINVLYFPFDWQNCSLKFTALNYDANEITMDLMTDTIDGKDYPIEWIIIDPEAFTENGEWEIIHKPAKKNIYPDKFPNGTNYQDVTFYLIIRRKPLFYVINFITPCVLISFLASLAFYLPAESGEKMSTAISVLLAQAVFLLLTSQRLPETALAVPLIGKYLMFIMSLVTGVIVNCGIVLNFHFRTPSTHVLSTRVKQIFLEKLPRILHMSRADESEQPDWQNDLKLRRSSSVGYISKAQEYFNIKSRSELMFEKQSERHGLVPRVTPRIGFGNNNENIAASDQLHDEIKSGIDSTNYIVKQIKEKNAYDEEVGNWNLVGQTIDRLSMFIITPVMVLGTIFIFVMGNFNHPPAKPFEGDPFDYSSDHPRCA
Chain of Acetylcholine receptor (P02714 whole entry): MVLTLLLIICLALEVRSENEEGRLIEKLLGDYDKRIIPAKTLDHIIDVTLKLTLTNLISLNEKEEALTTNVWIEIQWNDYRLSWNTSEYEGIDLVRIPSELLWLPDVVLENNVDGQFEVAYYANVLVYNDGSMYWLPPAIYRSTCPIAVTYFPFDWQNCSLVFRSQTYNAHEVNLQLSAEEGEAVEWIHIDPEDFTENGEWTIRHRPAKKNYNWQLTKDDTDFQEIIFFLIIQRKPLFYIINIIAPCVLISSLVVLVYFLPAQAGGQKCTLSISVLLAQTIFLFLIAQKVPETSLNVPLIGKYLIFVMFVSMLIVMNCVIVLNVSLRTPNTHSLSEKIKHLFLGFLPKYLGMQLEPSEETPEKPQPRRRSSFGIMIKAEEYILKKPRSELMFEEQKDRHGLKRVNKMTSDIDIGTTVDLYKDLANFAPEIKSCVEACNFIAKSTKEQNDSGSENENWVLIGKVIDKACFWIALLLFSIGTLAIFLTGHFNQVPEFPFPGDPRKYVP
Chain of Neuronal acetylcholine receptor; alpha4/beta2 (P09483 whole entry): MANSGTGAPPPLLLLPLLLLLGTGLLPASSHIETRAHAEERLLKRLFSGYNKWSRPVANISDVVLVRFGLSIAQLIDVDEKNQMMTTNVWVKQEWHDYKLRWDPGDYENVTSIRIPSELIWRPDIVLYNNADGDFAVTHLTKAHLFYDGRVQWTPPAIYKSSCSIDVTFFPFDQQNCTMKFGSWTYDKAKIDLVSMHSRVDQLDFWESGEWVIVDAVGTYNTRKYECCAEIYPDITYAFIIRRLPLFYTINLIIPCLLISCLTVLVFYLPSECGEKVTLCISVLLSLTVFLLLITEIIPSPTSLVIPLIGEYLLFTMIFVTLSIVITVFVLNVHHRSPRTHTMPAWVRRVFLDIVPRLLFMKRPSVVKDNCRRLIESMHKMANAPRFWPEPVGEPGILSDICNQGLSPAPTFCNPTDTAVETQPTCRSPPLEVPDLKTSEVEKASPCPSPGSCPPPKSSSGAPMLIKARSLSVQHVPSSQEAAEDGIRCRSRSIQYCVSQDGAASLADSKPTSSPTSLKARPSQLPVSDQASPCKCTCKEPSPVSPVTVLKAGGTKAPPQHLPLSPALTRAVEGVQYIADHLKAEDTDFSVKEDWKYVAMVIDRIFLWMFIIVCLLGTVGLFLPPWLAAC
Chain of Neuronal acetylcholine receptor; alpha4/beta2 (P12390 whole entry): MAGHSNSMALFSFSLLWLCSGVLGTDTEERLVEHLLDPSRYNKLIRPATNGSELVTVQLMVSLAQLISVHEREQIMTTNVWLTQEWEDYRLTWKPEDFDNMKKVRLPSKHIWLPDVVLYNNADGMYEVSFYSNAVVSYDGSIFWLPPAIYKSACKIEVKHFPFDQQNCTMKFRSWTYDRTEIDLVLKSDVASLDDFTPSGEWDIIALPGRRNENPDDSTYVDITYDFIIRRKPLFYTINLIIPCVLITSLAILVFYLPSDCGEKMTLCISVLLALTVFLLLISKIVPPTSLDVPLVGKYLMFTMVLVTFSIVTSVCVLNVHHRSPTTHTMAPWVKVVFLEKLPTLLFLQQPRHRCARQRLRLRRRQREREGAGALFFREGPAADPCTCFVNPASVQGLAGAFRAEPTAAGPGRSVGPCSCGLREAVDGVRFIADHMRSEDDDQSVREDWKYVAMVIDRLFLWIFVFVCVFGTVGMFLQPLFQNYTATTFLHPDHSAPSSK

On to `c1ccc2c(c1)C1CNCC2C1`, for which the Ki – broadly, a dissociation constant, usually derived from enzyme kinetics or from competition with a known ligand – was more than 5000 nM in assay [1], 370 nM at Acetylcholine receptor, 2850 nM in assay [4] and 20 nM in assay [5]. For the same compound, in assay [2], the inhibition (in general, the drop in the measured response relative to a control, in per cent) was 35%. In assay [3], this compound had a Response of 0%.

Turning to `c1cnc2cc3c(cc2n1)[C@@H]1CNC[C@H]3C1`, the Ki in assay [1] worked out at 322 nM; on Acetylcholine receptor it was 3540 nM; in assay [5], 0.06 nM. In addition, the inhibition in assay [2] came out at 34%. This compound registered a Response in assay [3] of 68%.

For `O=[N+]([O-])c1ccc2c(c1)C1CNCC2C1` (racemic), the inhibitory constant (Ki) in assay [1] was determined as 7340 nM; at Acetylcholine receptor, 690 nM; in assay [4] it was 210 nM; in assay [5], 0.75 nM. Moreover, the inhibition in assay [2] came to 20%. The Response in assay [3] is 65%.

As for `O=c1cccc2n1C[C@@H]1CNC[C@H]2C1` (single isomer, unassigned) [CYTISINICLINE], the Ki in assay [1] was found to be 4200 nM; on Acetylcholine receptor, 250 nM; in assay [4] it was 840 nM; in assay [5], 0.17 nM. The compound also came in with an inhibition in assay [2] of 30%. Also, the Response in assay [3] stood at 56%.

`CN1CCC[C@H]1c1cccnc1` [NICOTINE]: the inhibition constant (Ki) at Acetylcholine receptor was found to be 6270 nM. This compound gave a Response in assay [3] of 100%.

The record behind these values is ChEMBL document CHEMBL1139503, “Varenicline: an alpha4beta2 nicotinic receptor partial agonist for smoking cessation” (J Med Chem, 2005).
